Values after ≈ are worked out from the molar mass of the structure shown. Peptide text beside a SMILES is read from it.
What was measured:
[1] = tested on: Staphylococcus epidermidis; test: Antibacterial activity against Staphylococcus epidermidis NBRC 12933 after overnight incubation by microplate dilution method; format: functional
How it was run: (§1)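 MIC read by microplate broth dilution with an inoculum of 10^6 organisms per ml of medium. Each peptide was tested 7–10 times.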

[2] = Hemolytic activity against sheep RBC at 20 to 100 uM after 30 mins by spectrophotometry; format: ADME, cell-based, Ovis aries; details: erythrocyte, 0.5 h
How it was run: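 Sheep erythrocytes were exposed to a range of peptide concentrations to build hemolysis (%) dose–response curves. The experiment was run three times per peptide.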

[3] = tested on: Escherichia coli; test: Antibacterial activity against Escherichia coli NBRC 12734 after overnight incubation by microplate dilution method; format: functional; how it was run: as §1
[4] = tested on: Priestia megaterium; test: Antibacterial activity against Bacillus megaterium ATCC 19213 after overnight incubation by microplate dilution method; format: functional; how it was run: as §1
[5] = tested on: Bacillus subtilis; test: Antibacterial activity against Bacillus subtilis NBRC 3513 after overnight incubation by microplate dilution method; format: functional; how it was run: as §1
[6] = tested on: Staphylococcus aureus; test: Antibacterial activity against Staphylococcus aureus NBRC 12732 after overnight incubation by microplate dilution method; format: functional; how it was run: as §1
[7] = tested on: Pseudomonas aeruginosa; test: Antibacterial activity against Pseudomonas aeruginosa NBRC 3080 after overnight incubation by microplate dilution method; format: functional; how it was run: as §1

Structure (SMILES)	MIC [1] [µg/mL]	Activity [2]	MIC [3] [µg/mL]	MIC [4] [µg/mL]	MIC [5] [µg/mL]	MIC [6] [µg/mL]	MIC [7] [µg/mL]
CCCCCCCC(=O)N[C@H]1C[C@H]2C(=O)N[C@@H](C(C)C)C(=O)N[C@@H](CCCN)C(=O)N[C@@H](CC(C)C)C(=O)N[C@H](Cc3ccccc3)C(=O)N3CCC[C@H]3C(=O)N[C@@H](C(C)C)C(=O)N[C@@H](CCCN)C(=O)N[C@@H](CC(C)C)C(=O)N[C@H](Cc3ccccc3)C(=O)N2C1	6.25 (≈ 4.87 µM)	Toxic	50 (≈ 39 µM)	6.25 (≈ 4.87 µM)	12.5 (≈ 9.75 µM)	6.25 (≈ 4.87 µM)	50 (≈ 39 µM)
CC(C)C[C@@H]1NC(=O)[C@H](CCCN)NC(=O)[C@H](C(C)C)NC(=O)[C@@H]2CCCN2C(=O)[C@@H](Cc2ccccc2)NC(=O)[C@H](CC(C)C)NC(=O)[C@H](CCCN)NC(=O)[C@H](C(C)C)NC(=O)[C@@H]2CCCN2C(=O)[C@@H](Cc2ccccc2)NC1=O [GRAMICIDIN S] (HELM PEPTIDE1{L.[dF].P.V.[Orn].L.[dF].P.V.[Orn]}$PEPTIDE1,PEPTIDE1,1:R1-10:R2$$$V2.0)	3.13 (≈ 2.74 µM)		25 (≈ 21.9 µM)	3.13 (≈ 2.74 µM)	3.13 (≈ 2.74 µM)	3.13 (≈ 2.74 µM)	25 (≈ 21.9 µM)
CC(C)C[C@@H]1NC(=O)[C@H](CCCN)NC(=O)[C@H](C(C)C)NC(=O)[C@@H]2C[C@H](N)CN2C(=O)[C@@H](Cc2ccccc2)NC(=O)[C@H](CC(C)C)NC(=O)[C@H](CCCN)NC(=O)[C@H](C(C)C)NC(=O)[C@@H]2CCCN2C(=O)[C@@H](Cc2ccccc2)NC1=O	6.25 (≈ 5.4 µM)	Toxic	25 (≈ 21.6 µM)	6.25 (≈ 5.4 µM)	6.25 (≈ 5.4 µM)	12.5 (≈ 10.8 µM)	50 (≈ 43.2 µM)
CC(C)C[C@@H]1NC(=O)[C@H](CCCN)NC(=O)[C@H](C(C)C)NC(=O)[C@@H]2C[C@@H](N)CN2C(=O)[C@@H](Cc2ccccc2)NC(=O)[C@H](CC(C)C)NC(=O)[C@H](CCCN)NC(=O)[C@H](C(C)C)NC(=O)[C@@H]2CCCN2C(=O)[C@@H](Cc2ccccc2)NC1=O	6.25 (≈ 5.4 µM)	Toxic	25 (≈ 21.6 µM)	6.25 (≈ 5.4 µM)	6.25 (≈ 5.4 µM)	12.5 (≈ 10.8 µM)	50 (≈ 43.2 µM)
